For seven compounds, IC50, EC50 and CC50 results are on record in ChEMBL document CHEMBL1177654, “[d4U]-spacer-[HI-236] double-drug inhibitors of HIV-1 reverse-transcriptase” (Bioorg Med Chem, 2010).

A value given as a limit tells only on which side of the number the result lay.

Data set [1] deals with Human immunodeficiency virus type 1 reverse transcriptase (Human immunodeficiency virus 1, UniProt Q72547). Kind of data set: Inhibition of HIV1 reverse transcriptase-mediated thymidine incorporation into D23/D36 primer-template preincubated for 15 mins by polyacrylamide gel-electrophoresis. An outline of the steps:
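RT at 6 nM active sites (from pre-steady-state active-site titration) pre-incubated ≥15 min with 1 μM 5′-radiolabelled D23/D36 primer/template, then ≥15 min on ice with inhibitor (DMSO held constant, <2%; DMSO-only control). Reaction started with 5 μM dTTP plus 10 mM MgCl2 (final concentrations), 15 min at 37 °C, quenched with 0.3 M EDTA. Products resolved on 20% denaturing PAGE. IC50 taken from a hyperbolic fit of product versus inhibitor concentration.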

Data set [2] has as its system Human immunodeficiency virus 1. Description: Antiviral activity against HIV1 3B infected in human MT-2 cells assessed as inhibition of viral-mediated cell death after 5 days by MTT assay. It is filed as functional, organism-based. The note with it: Human immunodeficiency virus 1, 3B, MT2, 120 h. An outline of the steps: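 MT-2 cells at 1 × 10^5 cells/mL infected with wild-type HIV-IIIB at MOI 0.1, cultured 5 days in RPMI 1640 with 10% dFBS and kanamycin across varying compound concentrations in triplicate. MTT added for 5 h, cells lysed with acidified isopropanol, absorbance read at 595 nm. Triplicate averages plotted as dose-response curves; EC50 is the concentration inhibiting viral-mediated cell death by 50%.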

Another data set relates to MT2. Kind of data set: Cytotoxicity against human MT2 cells after 5 days by MTT assay. It is filed as cell-based. The note with it: mt2, 120 h. An outline of the steps: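 Mock-infected MT-2 cells (1 × 10^5 cells/mL) grown 5 days in RPMI 1640 with 10% dFBS and kanamycin at varying compound concentrations, in triplicate. Viability read by MTT (5 h), then acidified isopropanol lysis and absorbance at 595 nm. Triplicate averages plotted against concentration; CC50 is the concentration reducing viable cells by 50%.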
Background: Tetrazolium dyes change colour on reduction, which living cells bring about.

On to `COc1ccc(OCCOCC#Cc2cn([C@H]3C=C[C@@H](CO)O3)c(=O)[nH]c2=O)c(CCNC(=S)Nc2ccc(Br)cn2)c1`, for which the IC50 (commonly the concentration at which inhibition is half-maximal) in data set [1] amounted to 575 nM. Besides, in data set [2], the EC50 (as a rule, the concentration needed to bring the measured effect to its halfway point) is 1300 nM. In addition, in the data set on MT2, it took 38 µM to reach half-maximal cytotoxicity (CC50).
For `COc1ccc(OCCOCCOCC#Cc2cn([C@H]3C=C[C@@H](CO)O3)c(=O)[nH]c2=O)c(CCNC(=S)Nc2ccc(Br)cn2)c1`, in that order: 850 nM, 1900 nM and 43 µM.
In the case of `COc1ccc(OCCOCCOCCOCCOCC#Cc2cn([C@H]3C=C[C@@H](CO)O3)c(=O)[nH]c2=O)c(CCNC(=S)Nc2ccc(Br)cn2)c1`, the concentration for half-maximal inhibition (IC50) in data set [1] was found to be 1400 nM. In addition, the EC50 in data set [2] amounted to 3100 nM. In the data set on MT2, the CC50 (in general, the concentration that lowers cell viability or growth by half) came to 18 µM.
For `COC(=O)[C@H](C)NP(=O)(OC[C@@H]1C=C[C@H](n2cc(C#CCOCCOCCOCCOCCOc3ccc(OC)cc3CCNC(=S)Nc3ccc(Br)cn3)c(=O)[nH]c2=O)O1)Oc1ccc(C)cc1` (stereo not given in full), in that order: 2300 nM, 2900 nM and 11 µM.
For `COc1ccc(OCCC#Cc2cn([C@H]3C=C[C@@H](CO)O3)c(=O)[nH]c2=O)c(CCNC(=S)Nc2ccc(Br)cn2)c1`, in that order: 61 nM, 250 nM and 17 µM.
As for `COc1ccc(OC)c(CCNC(=S)Nc2ccc(Br)cn2)c1`, the IC50 in data set [1] was 38 nM. Besides, in the data set with MT2, the CC50 was above 1 µM.
`Cc1cn([C@H]2C=C[C@@H](CO)O2)c(=O)[nH]c1=O` [STAVUDINE] registered an IC50 in data set [1] of 9600 nM. For the same compound, in data set [2], the EC50 was determined as 2300 nM. In the data set on MT2, this compound registered a half-maximal cytotoxic concentration (CC50) above 100 µM.
